Broadly, the IC50 is the point on the concentration scale where inhibition reaches its midpoint. One may read the kcat/Km as the second-order rate constant that governs catalysis at low substrate concentration.

Assay [1] in a line: Inhibition of Mycobacterium smegmatis His6-tagged DXR preincubated for 2 mins in presence of NADPH followed by DXP substrate addition. Also noted: species or system Mycolicibacterium smegmatis. In outline: (§1)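 Recombinant His-tagged DXR was assayed at 37°C in 50 mM Tris/HCl pH 7.5 with 3 mM MgCl2 and 2 mM DTT. The enzyme was pre-incubated for 2 min with NADPH and the inhibitor at a range of concentrations, then DXP was added to start the reaction and residual activity was measured. IC50 was read from a plot of percent residual activity versus log inhibitor concentration.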

Assay [2] in a line: Inhibition of Escherichia coli His6-tagged DXR preincubated for 2 mins in presence of NADPH followed by DXP substrate addition. In outline: as §1
In assay [3] the test system is Escherichia coli. The experiment in a line: Growth inhibition of Escherichia coli XL1 blue at 100 nmol/disc incubated overnight by paper disc diffusion method. The format is functional. In outline:
(§2)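 Paper disc diffusion assay on E. coli XL1 Blue grown in LB agar. 6 mm paper discs were impregnated with the stated amount of compound, and plates were incubated overnight at 37°C.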
(In general: In agar diffusion tests the substance spreads into inoculated agar from a disc or well.)

Assay [4] has as its system Escherichia coli. The experiment in a line: Growth inhibition of Escherichia coli XL1 blue at 2 nmol/disc incubated overnight by paper disc diffusion method. In kind it is functional. In outline: (§3)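 Paper disc diffusion on E. coli XL1 Blue growing on LB-agar; 6 mm paper discs impregnated with test compound at the stated amount per disc; plates incubated overnight at 37°C, then growth inhibition read.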

For assay [5], the system named is Escherichia coli. The experiment in a line: Growth inhibition of Escherichia coli XL1 blue at 160 nmol/disc incubated overnight by paper disc diffusion method. In kind it is functional. A digest of the protocol:
as §2

In assay [6] the test system is Escherichia coli. The experiment in a line: Growth inhibition of fosmidomycin resistant Escherichia coli incubated overnight by paper disc diffusion method. In kind it is functional.
The subject of assay [7] is Escherichia coli. The experiment in a line: Growth inhibition of Escherichia coli XL1 blue at 80 nmol/disc incubated overnight by paper disc diffusion method. The format is functional. A digest of the protocol: as §3
The test system of assay [8] is Escherichia coli. The experiment in a line: Growth inhibition of Escherichia coli XL1 blue at 400 nmol/disc incubated overnight by paper disc diffusion method. The format is functional. A digest of the protocol:
as §3

For assay [9], the system named is Escherichia coli. The experiment in a line: Activity at Escherichia coli DXR assessed as ratio of Kcat to Km […] in presence of NADPH by Lineweaver-burk plot method.

With `CC(=O)N(O)CCOP(=O)(O)O`, the IC50 in assay [1] was 279 nM; in assay [2], 77 nM. In addition, in assay [3], the “diameter of the inhibition zone (DIZ)” value was 27 mm.
Take `O=CN(O)CCCP(=O)(O)O` [FOSMIDOMYCIN]: in [4], the “diameter of the inhibition zone (DIZ)” value came out at 34 mm. Further, the IC50 in [2] turned out to be 42 nM.
With `O=CN(O)CCOP(=O)(O)O`, the IC50 in assay [1] is 2100 nM; in assay [2] it was 342 nM. The “diameter of the inhibition zone (DIZ)” value in assay [5] was determined as 24 mm.
Turning to `CN(O)C(=O)CCCP(=O)(O)O`, the IC50 in assay [2] turned out to be 48 nM. In addition, the “diameter of the inhibition zone (DIZ)” value was found to be 18 mm in assay [6] and 30 mm in assay [7].
In the case of `O=C(CCOP(=O)(O)O)NO`, the IC50 in assay [1] was 9200 nM; in assay [2], 2600 nM. Also, the “diameter of the inhibition zone (DIZ)” value in assay [8] is less than 10 mm.
As to `CC(=O)[C@@H](O)[C@H](O)COP(=O)(O)O`, in assay [9], the kcat/Km is 412000 M⁻¹ s⁻¹.
In the case of `O=C(CCCP(=O)(O)O)NO`, the IC50 in assay [2] turned out to be 170 nM. The “diameter of the inhibition zone (DIZ)” value in assay [8] is recorded as 12 mm.
`CN(O)C(=O)CCOP(=O)(O)O`: the IC50 in assay [1] is 233 nM; in [2] it was 46 nM. For the same compound, the “diameter of the inhibition zone (DIZ)” value in assay [5] came to 20 mm.
Regarding `CC(=O)[C@@H](O)[C@H](O)CCP(=O)(O)O`, the kcat/Km in [9] was 11700 M⁻¹ s⁻¹.
For `CC(=O)N(O)CCCP(=O)(O)O` [FR-900098], the “diameter of the inhibition zone (DIZ)” value in [4] is 32 mm. Further, in assay [2], the IC50 was determined as 4 nM.
